Calls of active or inactive are those of the source. The calls are words filed in the database; no cut-off is given here.
How the values were obtained:
[1] = Toxicity in New Zealand White rabbit assessed as induction of eye lid closure at 1% administered topically to the eye; design: species or system Oryctolagus cuniculus; settings: in vivo, topical_or_ocular
Outline: (§1)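 Single 25 µl drop given to the left eye of albino rabbits, which were held immobile for one minute afterwards. Irritation was followed by eye throughout the experiment and scored as blinking, head shaking or eyelid closure, with the duration of closure noted in seconds.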

[2] = biological target: Carbonic anhydrase 4 (Homo sapiens, UniProt P22748); assay: Inhibition of human carbonic anhydrase 4 incubated for 15 mins by phenol red staining-based stopped flow CO2 hydrase assay
[3] = biological target: Carbonic anhydrase 12 (Homo sapiens, UniProt O43570); assay: Inhibition of human carbonic anhydrase 12 incubated for 15 mins by phenol red staining-based stopped flow CO2 hydrase assay
[4] = tested on: Oryctolagus cuniculus; assay: Reduction of intraocular pressure in ocular normotensive New Zealand White rabbit at 1% administered topically to the eye measured for 0.5 to 8 hrs by tonometry; format: functional, organism-based
[5] = biological target: Carbonic anhydrase 2 (Homo sapiens, UniProt P00918); assay: Inhibition of human carbonic anhydrase 2 incubated for 15 mins by phenol red staining-based stopped flow CO2 hydrase assay
[6] = Toxicity in New Zealand White rabbit assessed as head shaking at 1% administered topically to the eye; design: species or system Oryctolagus cuniculus; settings: in vivo, topical_or_ocular; outline: as §1
[7] = biological target: Carbonic anhydrase 1 (Homo sapiens, UniProt P00915); assay: Inhibition of human carbonic anhydrase 1 incubated for 15 mins by phenol red staining-based stopped flow CO2 hydrase assay
[8] = tested on: Oryctolagus cuniculus; assay: Reduction of intraocular pressure in ocular normotensive New Zealand White rabbit administered topically to the eye measured for 0.5 to 8 hrs by tonometry (reference value: 12.00 +/- 6.81%); format: functional; settings: topical
[9] = Toxicity in New Zealand White rabbit assessed as induction of eye lid closure at 0.5% administered topically to the eye; design: species or system Oryctolagus cuniculus; settings: in vivo, topical_or_ocular; outline: as §1
[10] = tested on: Oryctolagus cuniculus; assay: Reduction of intraocular pressure in ocular normotensive New Zealand White rabbit at 0.5 % administered topically to the eye measured for 0.5 to 8 hrs by tonometry; format: functional, organism-based
[11] = Toxicity in New Zealand White rabbit assessed as head shaking at 0.5% administered topically to the eye; design: species or system Oryctolagus cuniculus; settings: in vivo, topical_or_ocular; outline: as §1
[12] = Toxicity in New Zealand White rabbit assessed as head shaking at 2% administered topically to the eye; design: species or system Oryctolagus cuniculus; settings: in vivo, topical_or_ocular; outline: as §1
[13] = Toxicity in New Zealand White rabbit assessed as induction of eye lid closure at 2% administered topically to the eye; design: species or system Oryctolagus cuniculus; settings: in vivo, topical_or_ocular; outline: as §1
[14] = tested on: Oryctolagus cuniculus; assay: Reduction of intraocular pressure in ocular normotensive New Zealand White rabbit at 2% administered topically to the eye measured for 0.5 to 8 hrs by tonometry; format: functional, organism-based

Carbonic anhydrase 1, sequence (P00915 whole entry): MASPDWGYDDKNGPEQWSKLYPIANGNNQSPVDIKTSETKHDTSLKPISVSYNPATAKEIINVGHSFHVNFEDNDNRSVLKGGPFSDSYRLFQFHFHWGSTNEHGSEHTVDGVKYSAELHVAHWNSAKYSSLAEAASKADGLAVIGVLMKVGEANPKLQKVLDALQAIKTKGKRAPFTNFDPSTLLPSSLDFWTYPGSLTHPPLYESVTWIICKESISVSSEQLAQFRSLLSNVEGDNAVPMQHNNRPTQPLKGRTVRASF
Carbonic anhydrase 12, sequence (O43570 whole entry): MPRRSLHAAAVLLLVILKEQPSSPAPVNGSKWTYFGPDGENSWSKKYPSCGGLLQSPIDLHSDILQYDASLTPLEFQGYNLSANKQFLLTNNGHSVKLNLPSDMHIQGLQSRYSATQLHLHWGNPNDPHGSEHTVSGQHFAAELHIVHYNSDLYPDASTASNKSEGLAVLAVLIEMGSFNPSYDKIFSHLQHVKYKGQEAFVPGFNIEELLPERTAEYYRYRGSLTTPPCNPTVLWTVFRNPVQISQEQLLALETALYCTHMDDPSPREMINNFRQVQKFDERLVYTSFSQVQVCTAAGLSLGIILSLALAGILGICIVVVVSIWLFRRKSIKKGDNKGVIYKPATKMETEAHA
Carbonic anhydrase 4, sequence (P22748 whole entry): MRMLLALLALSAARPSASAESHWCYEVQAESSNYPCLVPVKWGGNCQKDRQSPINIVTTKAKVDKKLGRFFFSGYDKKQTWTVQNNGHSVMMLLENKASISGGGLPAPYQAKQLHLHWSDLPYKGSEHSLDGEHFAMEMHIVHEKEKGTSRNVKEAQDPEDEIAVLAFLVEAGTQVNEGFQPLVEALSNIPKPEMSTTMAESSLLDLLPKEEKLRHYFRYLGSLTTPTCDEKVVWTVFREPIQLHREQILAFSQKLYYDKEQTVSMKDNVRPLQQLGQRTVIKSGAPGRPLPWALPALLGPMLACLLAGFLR

| Ki [2] | Ki [3] | Ki [5] | Ki [7] | Structure (SMILES) | Activity [1] | Activity [4] | Activity [6] | Emax [8] | Activity [9] | Activity [10] | Activity [11] | Activity [12] | Activity [13] | Activity [14] |
| --- | --- | --- | --- | --- | --- | --- | --- | --- | --- | --- | --- | --- | --- | --- |
| 420 nM | 68.5 nM | 5 nM | 109 nM | NS(=O)(=O)c1ccc(-c2cnc(C(=O)N3CCNCC3)o2)cc1 | Non-Toxic | Active | Non-Toxic | 35.6% | – | – | – | – | – | – |
| 257 nM | 91.5 nM | 0.54 nM | 61.9 nM | NC1CCN(C(=O)c2ncc(-c3ccc(S(N)(=O)=O)cc3)o2)CC1 | – | – | – | 22% | Toxic | inactive | – | – | – | – |
| – | 87.3 nM | – | 50.8 nM | NS(=O)(=O)c1ccc(-c2cnc(C(=O)NC3CCNCC3)o2)cc1 | – | – | – | 19.4% | Non-Toxic | – | Non-Toxic | – | – | – |
| – | – | – | – | CCN[C@H]1C[C@H](C)S(=O)(=O)c2sc(S(N)(=O)=O)cc21 [DORZOLAMIDE] | – | – | – | 27.8% | – | – | – | Non-Toxic | Non-Toxic | Active |
| – | 90.1 nM | – | 101 nM | NCCNC(=O)c1ncc(-c2ccc(S(N)(=O)=O)cc2)o1 | Non-Toxic | Active | Non-Toxic | 29.6% | – | – | – | – | – | – |
